From ChEMBL document CHEMBL1123913, “Discovery and anticonvulsant activity of the potent metabolic inhibitor 4-amino-N-(2,6-dimethylphenyl)-3,5-dimethylbenzamide” (1987) come the findings set out here.

The test system of test [1] is Mus musculus. Put plainly: Plasma concentration was determined after 120 min of oral administration in mice. In kind it is functional, organism-based. Put shortly: (§1)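 Three groups of two mice dosed orally at 1.7, 3.5 or 5.6 mg/kg, suspended in 5% acacia. Blood taken by cardiac puncture under methoxyfluorane into heparin, plasma stored at −30 °C. Parent and N-acetyl metabolite measured by C18 HPLC with absorbance detection against plasma standards of 50–2000 ng/mL. Detection limit 25 ng/mL. Mean ± SEM.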

The test system of test [2] is Mus musculus. Nature of the test: Plasma concentration was determined after 30 min of oral administration in mice. In kind it is functional, organism-based. Put shortly: as §1
For test [3], the system named is Mus musculus. Put plainly: Plasma concentration was determined after 60 min of oral administration in mice. Type of test: functional, organism-based. Put shortly:
as §1

Test [4] concerns Mus musculus. Put plainly: Antagonistic activity against MES(Maximal Electroshock)-induced seizures after oral administration to mice. In kind it is functional. Put shortly:
(§2)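 Fasted (90 min) mice dosed orally with a range of doses as suspension in 5% acacia/water. Electroshock 40 mA, 0.1 s, ac, via corneal electrodes at the time of peak effect, using at least four doses, 12 mice per dose. ED50 for prevention of tonic-extensor convulsions by Litchfield–Wilcoxon, with 95% confidence limits.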
A general note: Protection in the maximal electroshock model is a classic sign of anticonvulsant action.

The species named for test [5] is Mus musculus. Put plainly: Ataxia or neurological deficit was measured as horizontal screen test(HS) in mice. In kind it is functional. The procedure, abridged: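 Male CF1 mice (20–25 g), fasted 90 min, given oral doses as suspension in 5% acacia/water, then placed on a 13 cm × 13 cm wire screen. Retested at the time of peak effect with at least four doses and 12 mice per dose. ED50 by Litchfield–Wilcoxon, with 95% confidence limits.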

For test [6], the system named is Mus musculus. Put plainly: Time taken for peak anticonvulsant effect(TPE) was measured by oral administration to mice. In kind it is functional. The procedure, abridged:
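Fasted mice, four per group, given a range of oral doses in 5% acacia/water. Challenged with corneal electroshock (40 mA, 0.1 s, ac) at 0.5, 1, 2, 3 and 4 h after dosing to find the time of peak anticonvulsant effect.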

Test [7] concerns Mus musculus. Nature of the test: Antagonistic activity against MES (Maximal Electroshock)-induced seizures after oral administration to mice. Type of test: functional. The procedure, abridged: as §2
Test [8] deals with Mus musculus. Nature of the test: Antagonistic activity against MES-induced seizures after oral administration to mice. Type of test: functional. Put shortly: as §2
Test [9] relates to Mus musculus. Nature of the test: Effect on Hexobarbitol-Induced sleeping time in mice at a dose of 0 mg/kg peroral administration. Type of test: functional. The note with it: route oral. Put shortly:
(§3)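 Groups of 10 fasted mice dosed orally in 5% acacia/water. Hexobarbital 100 mg/kg ip, solubilized with stoichiometric NaOH, given 0.5 h later. Sleeping time is loss of righting reflex, to the nearest minute. Reported as mean ± SEM and percent increase over hexobarbital control.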

The test system of test [10] is Mus musculus. Nature of the test: Effect on Hexobarbitol-Induced sleeping time in mice at a dose of 15.2 mg/kg peroral administration. The note with it: route oral. Type of test: functional. The procedure, abridged:
(§4)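 Groups of 10 fasted mice dosed orally in 5% acacia/water. Hexobarbital 100 mg/kg ip, solubilized with stoichiometric NaOH, given 1.0 h later. Duration of loss of righting reflex to the nearest minute. Mean ± SEM, percent increase over hexobarbital control, p < 0.05 significance.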

The subject of test [11] is Mus musculus. Nature of the test: Effect on Hexobarbitol-Induced sleeping time in mice at a dose of 3.8 mg/kg peroral administration. Type of test: functional. Conditions: route oral. Put shortly: as §4
Test [12] concerns Mus musculus. Put plainly: Effect on Hexobarbitol-Induced sleeping time in mice at a dose of 30.4 mg/kg peroral administration. Type of test: functional. Conditions: route oral. Put shortly: as §4
For test [13], the system named is Mus musculus. Nature of the test: Effect on Hexobarbitol-Induced sleeping time in mice at a dose of 7.6 mg/kg peroral administration. In kind it is functional. The note with it: route oral. Put shortly:
as §4

For test [14], the system named is Mus musculus. Nature of the test: Plasma concentration was determined after 240 min of oral administration in mice. Type of test: functional, organism-based. Put shortly: as §1
For test [15], the system named is Mus musculus. Put plainly: Plasma concentration was determined after 360 min of oral administration in mice. Type of test: functional, organism-based. Put shortly: as §1
Test [16] deals with Mus musculus. Put plainly: Ataxia or neurological deficit was measured as horizontal screen test(HS) in mice at the highest dose of 300 mg/kg; NA means Not active. Type of test: functional, organism-based. Also on record: dose 300 mg/kg.
Test [17] concerns Mus musculus. Put plainly: Ataxia or neurological deficit was measured as horizontal screen test(HS) in mice at a dose of 160 mg/kg; NA means Not active. In kind it is functional, organism-based. Further details: dose 160 mg/kg.
In test [18] the test system is Mus musculus. Nature of the test: Effect on Hexobarbitol-Induced sleeping time in mice at a dose of 1.6 mg/kg peroral administration. In kind it is functional. The note with it: route oral. Put shortly: as §3
Test [19] deals with Mus musculus. Put plainly: Effect on Hexobarbitol-Induced sleeping time in mice at a dose of 12.8 mg/kg peroral administration. Type of test: functional. The note with it: route oral. The procedure, abridged:
as §3

Test [20] relates to Mus musculus. Nature of the test: Effect on Hexobarbitol-Induced sleeping time in mice at a dose of 3.2 mg/kg peroral administration. Type of test: functional. Conditions: route oral. The procedure, abridged:
as §3

The test system of test [21] is Mus musculus. Put plainly: Effect on Hexobarbitol-Induced sleeping time in mice at a dose of 6.4 mg/kg peroral administration. Conditions: route oral. In kind it is functional. Put shortly: as §3
Test [22] is described as follows: Protective index (HS ED50/MES ED50) after oral administration in mice. In kind it is functional. The procedure, abridged: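 Ratio of the horizontal-screen ED50 to the MES ED50. Both come from oral dosing of fasted mice in 5% acacia/water at the time of peak effect and are calculated by Litchfield–Wilcoxon.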

The structures appear in SMILES notation. Calls of active or inactive are those of the source. The calls are words filed in the database; no cut-off is given here.

Consider `Cc1cc(C(=O)Nc2c(C)cccc2C)cc(C)c1N`, for which the figures for the Concentration in test [1], in [2] and in test [3] were 1060 ng/mL, 1480 ng/mL and 1160 ng/mL, respectively. The ED50 (as a rule, the dose that gives a 50% effect, or the effect in half of the subjects) in test [4] amounted to 5.6 mg/kg; in test [5] it was 64 mg/kg. In addition, in test [6], the TPE stood at 1 h.

On to `O=C1NC(=O)C(c2ccccc2)(c2ccccc2)N1` [PHENYTOIN], for which the figures for the ED50 in test [7] and in test [5] were 9.4 mg/kg and 210 mg/kg, respectively. The same compound registered a TPE in [6] of 1 h.

Regarding `CC(=O)Nc1ccc(C(=O)Nc2c(C)cccc2C)cc1C`, the figures for the Concentration in test [1], in [2] and in test [3] were 91 ng/mL, 79 ng/mL and 97 ng/mL, respectively. Also, the figures for the ED50 in test [7] and in test [5] were 4.5 mg/kg and 56 mg/kg, respectively. The TPE in [6] was found to be 1 h.

Regarding `Cc1cc(C(=O)Nc2c(C)cccc2C)ccc1N`, the ED50 in test [8] was determined as 3.5 mg/kg; in test [5], 84 mg/kg. In addition, the Sleeping time in [9] is reported as 66.4 min; in test [10], 85.5 min; in test [11], 85.6 min; in test [12] it was 133.8 min; in [13] it was 97.9 min. This compound registered a TPE in [6] of 1 h.

Regarding `CC(=O)Nc1ccc(C(=O)Nc2c(C)cccc2C)cc1`, the Concentration in test [1] was found to be 545 ng/mL; in [14] it was 425 ng/mL; in test [2], 412 ng/mL; in test [15], 225 ng/mL; in test [3] it was 587 ng/mL. In addition, the ED50 in [7] is 3.8 mg/kg. In [16], the ED50 result is “inactive”. This compound returned a TPE in [6] of 2 h.

Compound `CC(=O)Nc1c(C)cc(C(=O)Nc2c(C)cccc2C)cc1C` yielded an ED50 in [7] of 170 mg/kg. The ED50 result in test [17] is “inactive”. This compound returned a TPE in test [6] of 2 h.

Take `Cc1cccc(C)c1NC(=O)c1ccc(N)cc1` [AMELTOLIDE]: the Concentration in test [1] was determined as 656 ng/mL; in [14], 394 ng/mL; in test [2], 1090 ng/mL; in test [15] it was 299 ng/mL; in test [3], 893 ng/mL. Moreover, the ED50 in [7] was 1.7 mg/kg; in [5] it was 23 mg/kg. Also, the Sleeping time was found to be 59.6 min in test [9]; 67.9 min in [18]; 76.4 min in test [19]; 69.3 min in test [20]; 75 min in test [21]. Also, in [6], the TPE was 0.5 h. Further, the PI in [22] came to 13.
